ChEMBL document CHEMBL1156074, “Diazo transfer-click reaction route to new, lipophilic teicoplanin and ristocetin aglycon derivatives with high antibacterial and anti-influenza virus activity: an aggregation and receptor binding study” (J Med Chem, 2009)
≈ marks a conversion by molar mass, not a printed value. Calls of active or inactive are those of the source.

What was measured:
[1] = system: Staphylococcus epidermidis; assay: Bactericidal activity against biofilm of Staphylococcus epidermidis ATCC 35984 after overnight incubation; type: functional; settings: RP62A
Staphylococcus aureus [2] = assay: Antibacterial activity against methicillin-sensitive Staphylococcus aureus ATCC 33591 after 18 hrs by broth microdilution method; type: functional; settings: ATCC 33591, 18 h
Enterococcus faecalis [3] = assay: Bactericidal activity against vancomycin-resistant and teicoplanin-sensitive Enterococcus faecalis ATCC 51299 harboring vanB gene after overnight incubation; type: functional
Enterococcus faecalis [4] = assay: Antibacterial activity against vancomycin and teicoplanin-sensitive Enterococcus faecalis ATCC 29212 after 18 hrs by broth microdilution method; type: functional; settings: ATCC 29212, 18 h
Influenza A virus [5] = assay: Antiviral activity against Influenza A virus (A/Puerto Rico/8/34(H1N1)) assessed as inhibition of virus-induced cytopathic effect at highest concentration by cell-based assay; type: functional, organism-based; settings: A/Puerto Rico/8/1934(H1N1)
How it was run: (§1)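 Virus-induced cytopathic effect is scored visually in infected cell cultures. EC50 is defined as the compound concentration producing 50% inhibition of the CPE. A compound is recorded as not active when there is no inhibition at the highest concentration tested or at a subtoxic concentration.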

H3N2 subtype [6] = assay: Antiviral activity against Influenza A virus (A/Hong Kong/7/87(H3N2)) assessed as cell viability at subtoxic concentration by cell-based MTS assay; type: functional, organism-based; settings: A/Hong Kong/7/1987(H3N2)
[7] = system: Staphylococcus epidermidis; assay: Antibacterial activity against Staphylococcus epidermidis after 18 hrs by broth microdilution method; type: functional
Enterococcus faecalis [8] = assay: Antibacterial activity against vancomycin and teicoplanin-resistant Enterococcus faecalis 15376 harboring vanA gene after 18 hrs by broth microdilution method; type: functional; settings: Enterococcus faecalis, 15376, 18 h
[9] = system: Staphylococcus epidermidis; assay: Bactericidal activity against Staphylococcus epidermidis after overnight incubation; type: functional
Staphylococcus aureus [10] = assay: Bactericidal activity against methicillin-sensitive Staphylococcus aureus ATCC 29213 after overnight incubation; type: functional
Staphylococcus aureus [11] = assay: Bactericidal activity against methicillin-sensitive Staphylococcus aureus ATCC 33591 after overnight incubation; type: functional
Bacillus subtilis [12] = assay: Bactericidal activity against Bacillus subtilis ATCC 6633 after overnight incubation; type: functional
Bacillus subtilis [13] = assay: Antibacterial activity against Bacillus subtilis ATCC 6633 after 18 hrs by broth microdilution method; type: functional; settings: ATCC 6633, 18 h
Enterococcus faecalis [14] = assay: Bactericidal activity against vancomycin and teicoplanin-sensitive Enterococcus faecalis ATCC 29212 after overnight incubation; type: functional
Enterococcus faecalis [15] = assay: Bactericidal activity against vancomycin and teicoplanin-resistant Enterococcus faecalis 15376 harboring vanA gene after overnight incubation; type: functional
Influenza B virus [16] = assay: Antiviral activity against Influenza B virus (B/Hong Kong/5/72) assessed as cell viability at subtoxic concentration by cell-based MTS assay; type: functional; settings: B/Hong Kong/05/1972
Enterococcus faecalis [17] = assay: Antibacterial activity against vancomycin-resistant and teicoplanin-sensitive Enterococcus faecalis ATCC 51299 harboring vanB gene after 18 hrs by broth microdilution method; type: functional; settings: ATCC 51299, 18 h
H3N2 subtype [18] = assay: Antiviral activity against Influenza A virus (A/Hong Kong/7/87(H3N2)) assessed as inhibition of virus-induced cytopathic effect at highest concentration by cell-based assay; type: functional, organism-based; settings: A/Hong Kong/7/1987(H3N2); how it was run: as §1
Influenza A virus [19] = assay: Antiviral activity against Influenza A virus (A/Puerto Rico/8/34(H1N1)) assessed as cell viability at subtoxic concentration by cell-based MTS assay; type: functional, organism-based; settings: A/Puerto Rico/8/1934(H1N1)
[20] = system: Staphylococcus epidermidis; assay: Antibacterial activity against biofilm of Staphylococcus epidermidis ATCC 35984 after 18 hrs by broth microdilution method; type: functional; settings: RP62A
Influenza B virus [21] = assay: Antiviral activity against Influenza B virus (B/Hong Kong/5/72) assessed as inhibition of virus-induced cytopathic effect at highest concentration by cell-based assay; type: functional; settings: B/Hong Kong/05/1972; how it was run: as §1
Staphylococcus aureus [22] = assay: Antibacterial activity against methicillin-sensitive Staphylococcus aureus ATCC 29213 after 18 hrs by broth microdilution method; type: functional; settings: ATCC 29213, 18 h

COC(=O)[C@@H]1NC(=O)[C@H]2NC(=O)[C@H](NC(=O)[C@@H]3NC(=O)[C@H]4NC(=O)[C@@H](Cc5ccc(c(Cl)c5)Oc5cc3cc(c5O)Oc3ccc(cc3Cl)[C@H]2O)NC(=O)[C@H](N=[N+]=[N-])c2ccc(O)c(c2)Oc2cc(O)cc4c2)c2ccc(O)c(c2)-c2c(O)cc(O)cc21 [METHYL ESTER OF AZIDO TEICOPLANIN AGLYCON]
MBC [1]: 256 µg/mL (≈ 207 µM) | MIC (Staphylococcus aureus [2]): 64 µg/mL (≈ 51.7 µM) | MBC (Enterococcus faecalis [3]): 256 µg/mL (≈ 207 µM) | MIC (Enterococcus faecalis [4]): 128 µg/mL (≈ 103 µM) | inhibition (Influenza A virus [5]): inactive | inhibition (H3N2 subtype [6]): inactive | MIC [7]: 64 µg/mL (≈ 51.7 µM) | MIC (Enterococcus faecalis [8]): 128 µg/mL (≈ 103 µM) | MBC [9]: 256 µg/mL (≈ 207 µM) | MBC (Staphylococcus aureus [10]): 256 µg/mL (≈ 207 µM) | MBC (Staphylococcus aureus [11]): 256 µg/mL (≈ 207 µM) | MBC (Bacillus subtilis [12]): 4 µg/mL (≈ 3.23 µM) | MIC (Bacillus subtilis [13]): 2 µg/mL (≈ 1.61 µM) | MBC (Enterococcus faecalis [14]): 256 µg/mL (≈ 207 µM) | MBC (Enterococcus faecalis [15]): 256 µg/mL (≈ 207 µM) | inhibition (Influenza B virus [16]): inactive | MIC (Enterococcus faecalis [17]): 128 µg/mL (≈ 103 µM) | inhibition (H3N2 subtype [18]): inactive | inhibition (Influenza A virus [19]): inactive | MIC [20]: 64 µg/mL (≈ 51.7 µM) | inhibition (Influenza B virus [21]): inactive | MIC (Staphylococcus aureus [22]): 64 µg/mL (≈ 51.7 µM)

COC(=O)[C@H]1NC(=O)[C@H]2NC(=O)[C@H](NC(=O)[C@@H]3NC(=O)[C@H]4NC(=O)[C@H](NC(=O)[C@H](N=[N+]=[N-])c5ccc(O)c(c5)Oc5cc4cc(O)c5C)[C@H](O)c4ccc(cc4)Oc4cc3cc(c4O)Oc3ccc(cc3)[C@H]2O)c2ccc(O)c(c2)-c2c(O)cc(O)cc21
MBC [1]: 8 µg/mL (≈ 6.67 µM) | MIC (Staphylococcus aureus [2]): 2 µg/mL (≈ 1.67 µM) | MBC (Enterococcus faecalis [3]): 64 µg/mL (≈ 53.3 µM) | MIC (Enterococcus faecalis [4]): 16 µg/mL (≈ 13.3 µM) | MIC [7]: 16 µg/mL (≈ 13.3 µM) | MIC (Enterococcus faecalis [8]): > 256 µg/mL | MBC [9]: 16 µg/mL (≈ 13.3 µM) | MBC (Staphylococcus aureus [10]): 2 µg/mL (≈ 1.67 µM) | MBC (Staphylococcus aureus [11]): 1 µg/mL (≈ 0.833 µM) | MBC (Bacillus subtilis [12]): 1 µg/mL (≈ 0.833 µM) | MIC (Bacillus subtilis [13]): 4 µg/mL (≈ 3.33 µM) | MBC (Enterococcus faecalis [14]): 8 µg/mL (≈ 6.67 µM) | MIC (Enterococcus faecalis [17]): 128 µg/mL (≈ 107 µM) | MIC [20]: 16 µg/mL (≈ 13.3 µM) | MIC (Staphylococcus aureus [22]): 2 µg/mL (≈ 1.67 µM)

CC(=O)N[C@H]1[C@H](O[C@@H]2c3ccc(c(Cl)c3)Oc3cc4cc(c3O)Oc3ccc(cc3Cl)C[C@H]3NC(=O)[C@H](N=[N+]=[N-])c5ccc(O)c(c5)Oc5cc(O)cc(c5)[C@H](NC3=O)C(=O)N[C@H]4C(=O)N[C@H]3C(=O)N[C@@H]2C(=O)N[C@@H](C(=O)O)c2cc(O)cc(O)c2-c2cc3ccc2O)O[C@H](CO)[C@@H](O)[C@@H]1O
MBC [1]: 16 µg/mL (≈ 11.2 µM) | MIC (Staphylococcus aureus [2]): 4 µg/mL (≈ 2.8 µM) | MBC (Enterococcus faecalis [3]): 32 µg/mL (≈ 22.4 µM) | MIC (Enterococcus faecalis [4]): 32 µg/mL (≈ 22.4 µM) | inhibition (Influenza A virus [5]): inactive | inhibition (H3N2 subtype [6]): inactive | MIC [7]: 4 µg/mL (≈ 2.8 µM) | MIC (Enterococcus faecalis [8]): > 256 µg/mL | MBC [9]: 4 µg/mL (≈ 2.8 µM) | MBC (Staphylococcus aureus [10]): 8 µg/mL (≈ 5.6 µM) | MBC (Staphylococcus aureus [11]): 2 µg/mL (≈ 1.4 µM) | MBC (Bacillus subtilis [12]): 32 µg/mL (≈ 22.4 µM) | MIC (Bacillus subtilis [13]): 64 µg/mL (≈ 44.8 µM) | MBC (Enterococcus faecalis [14]): 32 µg/mL (≈ 22.4 µM) | inhibition (Influenza B virus [16]): inactive | MIC (Enterococcus faecalis [17]): 64 µg/mL (≈ 44.8 µM) | inhibition (H3N2 subtype [18]): inactive | inhibition (Influenza A virus [19]): inactive | MIC [20]: 16 µg/mL (≈ 11.2 µM) | inhibition (Influenza B virus [21]): inactive | MIC (Staphylococcus aureus [22]): 8 µg/mL (≈ 5.6 µM)

CCCCCCCCCCOCc1cn([C@H]2C(=O)N[C@@H]3Cc4ccc(c(Cl)c4)Oc4cc5cc(c4O)Oc4ccc(cc4Cl)[C@@H](O[C@@H]4O[C@H](CO)[C@@H](O)[C@H](O)[C@H]4NC(C)=O)[C@@H]4NC(=O)[C@H](NC(=O)[C@@H]5NC(=O)[C@@H](NC3=O)c3cc(O)cc(c3)Oc3cc2ccc3O)c2ccc(O)c(c2)-c2c(O)cc(O)cc2[C@H](C(=O)O)NC4=O)nn1
MBC [1]: 0.25 µg/mL (≈ 0.154 µM) | MIC (Staphylococcus aureus [2]): 0.5 µg/mL (≈ 0.308 µM) | MBC (Enterococcus faecalis [3]): 0.25 µg/mL (≈ 0.154 µM) | MIC (Enterococcus faecalis [4]): 0.5 µg/mL (≈ 0.308 µM) | inhibition (Influenza A virus [5]): inactive | inhibition (H3N2 subtype [6]): inactive | MIC [7]: 0.5 µg/mL (≈ 0.308 µM) | MIC (Enterococcus faecalis [8]): 0.5 µg/mL (≈ 0.308 µM) | MBC [9]: 0.5 µg/mL (≈ 0.308 µM) | MBC (Staphylococcus aureus [10]): 0.25 µg/mL (≈ 0.154 µM) | MBC (Staphylococcus aureus [11]): 0.25 µg/mL (≈ 0.154 µM) | MBC (Bacillus subtilis [12]): 0.25 µg/mL (≈ 0.154 µM) | MIC (Bacillus subtilis [13]): 2 µg/mL (≈ 1.23 µM) | MBC (Enterococcus faecalis [14]): 0.25 µg/mL (≈ 0.154 µM) | MBC (Enterococcus faecalis [15]): 0.25 µg/mL (≈ 0.154 µM) | inhibition (Influenza B virus [16]): inactive | MIC (Enterococcus faecalis [17]): 0.5 µg/mL (≈ 0.308 µM) | inhibition (H3N2 subtype [18]): inactive | inhibition (Influenza A virus [19]): inactive | MIC [20]: 0.5 µg/mL (≈ 0.308 µM) | inhibition (Influenza B virus [21]): inactive | MIC (Staphylococcus aureus [22]): 0.5 µg/mL (≈ 0.308 µM)
